Consider five compounds from publication PMC6520168 (ACS chemical neuroscience, 2019).

Entries after “also recorded” stand apart in the source; their conditions may differ. Where two headings read alike, the source gives them in different places.

By Emax is commonly meant the greatest response seen or fitted, relative to the assay's reference. The EC50 is the concentration giving half of the maximal effect. The low end stands for an effect from little substance, the high end for a need for much substance. In general, Ki refers to the dissociation constant of the complex between target and ligand, obtained from inhibition or displacement.

Data set [1] has as its target T1, MOR (Mus musculus, UniProt P42866). It is filed as cell-based. Particulars: 24 h pretreatment.
Data set [2] concerns the target T1, MOR. Particulars: 24 h pretreatment; values previously published; cited from earlier work.
Data set [3] deals with T1, MOR. The class given is cell-based.
The subject of the next data set is MOR in rat thalamus. The conditions noted are these: cited from earlier work.
For the next data set, the target named is μ opioid receptor (MOR) (Mus musculus, UniProt P42866). Put plainly: [35S]-GTPγS functional assay in mMOR-CHO cell membranes. The class given is biochemical.
The target in another data set is MOR in mouse thalamus (Mus musculus, UniProt P42866). The experiment in a line: [35S]-GTPγS functional assay in mouse thalamus membranes. The class given is biochemical. (GTPγS resists hydrolysis and so accumulates on activated G proteins.)
The next data set concerns the target δ opioid receptor (DOR) (Mus musculus, UniProt P32300). Put plainly: [35S]-GTPγS functional assay in mDOR-CHO cells. The class given is biochemical.
The target of a further data set is κ opioid receptor (KOR) (Mus musculus, UniProt P33534). The experiment in a line: [35S]-GTPγS functional assay in mKOR-CHO cells. It is filed as biochemical.
Another data set deals with human NOP receptor (Homo sapiens, UniProt P41146). The experiment in a line: [3H]nociceptin NOP receptor binding assay. Particulars: 3 μM test ligand. In outline: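 Membranes came from CHO cells stably expressing human NOP receptor (~5 pmol/mg protein), lysed hypotonically in Tris/EDTA/PMSF (pH 7.4). Binding used 20 μg protein with 0.2 nM [3H]nociceptin in 50 mM Tris-HCl, 0.1% BSA, pH 7.4, with or without 3 μM test compound. Percent inhibition = 100% − (binding with compound − nonspecific)/(total − nonspecific) × 100%.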

Another data set has as its target hMOR (Homo sapiens, UniProt P35372). The experiment in a line: Ca2+ flux assay in Gαqi5 transfected hMOR-CHO cells. It is filed as cell-based. The conditions noted are these: agonism study. On the technique in general: Calcium flux is commonly read through the fluorescence of an indicator in the cells.
The next data set relates to morphine-pelleted mice. Put plainly: Withdrawal assay in chronic morphine-pelleted mice. It is filed as in vivo, mouse.
The target of the next data set is DOR. The conditions noted are these: read-out: DOR Ki; cited from earlier work.
Another data set relates to mice. Particulars: cited from earlier work.
Where [4] appears, read: 1 mg/kg s.c., morphine-pelleted mice.
Setting [5] is: 50 mg/kg s.c., morphine-pelleted mice.

T1 sequence (P42866 whole entry): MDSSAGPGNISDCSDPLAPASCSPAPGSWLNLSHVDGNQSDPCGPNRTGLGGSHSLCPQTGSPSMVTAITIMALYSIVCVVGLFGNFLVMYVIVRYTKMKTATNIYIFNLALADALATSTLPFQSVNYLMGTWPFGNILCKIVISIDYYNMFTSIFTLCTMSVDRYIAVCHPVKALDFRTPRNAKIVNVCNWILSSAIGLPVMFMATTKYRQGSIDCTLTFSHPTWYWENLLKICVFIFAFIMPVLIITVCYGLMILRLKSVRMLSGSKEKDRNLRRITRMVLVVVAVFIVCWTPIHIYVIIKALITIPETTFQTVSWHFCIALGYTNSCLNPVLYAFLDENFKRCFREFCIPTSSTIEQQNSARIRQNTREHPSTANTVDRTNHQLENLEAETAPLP
Sequence of μ opioid receptor (MOR) (P42866 whole entry): as above
Sequence of κ opioid receptor (KOR) (P33534 whole entry): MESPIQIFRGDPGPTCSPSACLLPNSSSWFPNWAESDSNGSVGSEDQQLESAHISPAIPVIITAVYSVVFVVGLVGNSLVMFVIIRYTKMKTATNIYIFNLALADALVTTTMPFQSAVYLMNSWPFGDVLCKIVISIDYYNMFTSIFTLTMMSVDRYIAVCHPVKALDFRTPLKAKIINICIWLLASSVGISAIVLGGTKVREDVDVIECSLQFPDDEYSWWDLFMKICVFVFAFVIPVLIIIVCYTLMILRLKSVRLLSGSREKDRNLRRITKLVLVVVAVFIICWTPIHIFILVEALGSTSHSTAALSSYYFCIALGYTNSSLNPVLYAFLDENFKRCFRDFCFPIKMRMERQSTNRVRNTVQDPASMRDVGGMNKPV
Sequence of δ opioid receptor (DOR) (P32300 whole entry): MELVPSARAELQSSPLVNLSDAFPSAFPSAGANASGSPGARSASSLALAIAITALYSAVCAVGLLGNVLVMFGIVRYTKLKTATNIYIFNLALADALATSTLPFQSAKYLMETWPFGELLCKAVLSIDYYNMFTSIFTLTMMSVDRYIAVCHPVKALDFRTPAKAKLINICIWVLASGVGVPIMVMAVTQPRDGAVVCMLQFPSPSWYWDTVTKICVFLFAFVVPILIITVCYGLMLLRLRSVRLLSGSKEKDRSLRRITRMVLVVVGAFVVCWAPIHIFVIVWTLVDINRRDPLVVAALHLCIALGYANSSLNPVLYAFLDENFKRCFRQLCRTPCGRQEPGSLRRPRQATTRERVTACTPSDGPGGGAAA
Sequence of human NOP receptor (P41146 whole entry): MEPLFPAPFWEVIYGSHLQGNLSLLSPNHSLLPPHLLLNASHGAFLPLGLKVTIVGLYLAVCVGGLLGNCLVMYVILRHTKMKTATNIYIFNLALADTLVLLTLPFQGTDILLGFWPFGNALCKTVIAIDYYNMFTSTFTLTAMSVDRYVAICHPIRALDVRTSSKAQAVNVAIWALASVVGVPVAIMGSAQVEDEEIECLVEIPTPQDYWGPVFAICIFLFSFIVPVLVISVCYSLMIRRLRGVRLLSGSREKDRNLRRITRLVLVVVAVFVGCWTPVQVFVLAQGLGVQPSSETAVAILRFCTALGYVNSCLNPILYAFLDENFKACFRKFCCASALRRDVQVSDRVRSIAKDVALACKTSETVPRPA
Sequence of hMOR (P35372 whole entry): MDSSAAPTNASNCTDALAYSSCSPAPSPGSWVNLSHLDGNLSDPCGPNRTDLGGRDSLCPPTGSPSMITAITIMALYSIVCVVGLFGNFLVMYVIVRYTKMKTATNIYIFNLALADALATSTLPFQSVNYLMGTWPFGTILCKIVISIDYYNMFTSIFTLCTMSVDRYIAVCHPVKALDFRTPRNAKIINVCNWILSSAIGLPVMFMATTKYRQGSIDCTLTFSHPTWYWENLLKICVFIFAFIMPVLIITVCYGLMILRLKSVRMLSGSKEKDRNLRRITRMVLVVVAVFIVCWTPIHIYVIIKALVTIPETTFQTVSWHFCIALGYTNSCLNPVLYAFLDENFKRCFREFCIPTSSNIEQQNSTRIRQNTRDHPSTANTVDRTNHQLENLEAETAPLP
Sequence of MOR in mouse thalamus (P42866 whole entry): as the sequence (P42866 whole entry) above

With `C[C@@H](NC(=O)[C@@H](N)Cc1ccc(O)cc1)C(=O)NCC(=O)N(C)[C@@H](Cc1ccccc1)C(=O)NCCO` [DAMGO, [D-Ala^2, N-MePhe^4, Gly-ol]-enkephalin, reference compound], the “Reduction in receptor density (Bmax)” value at MOR [1] (versus vehicle) was roughly 50%. For the same compound, at MOR [2], the “Bmax (pmol/mg) of [3H]naloxone saturation binding after pretreatment” value (from here on “Bmax (pmol/mg)”) is 1.49 ± 0.12 pmol/mg.

Regarding `O=C(N[C@H]1CC[C@@]2(O)[C@H]3Cc4ccc(O)c5c4[C@@]2(CCN3CC2CC2)[C@H]1O5)c1cc2ccccc2cn1` [NAQ, 17-cyclopropyl-methyl-3,14β-dihydroxy-4,5α-epoxy-6α-(isoquinoline-3-carboxamido)morphinan], on MOR [3], the “Change of DAMGO EC50 value after ligand pretreatment (desensitization)” value is on record as “did not produce a significant change”. Further, the “Apparent increase in [3H]naloxone KD value after treatment” value at MOR [1] (versus vehicle) is 3.5–4 fold. In addition, the “Bmax (pmol/mg)” value at MOR [2] was 3.75 ± 0.34 pmol/mg.

Regarding `Oc1ccc2c3c1O[C@H]1[C@@H](O)CC[C@@]4(O)[C@@H](C2)N(CC2CCC2)CC[C@]314` [nalbuphine], the “Functional character in the rat thalamus” value with MOR in rat thalamus is given as “pure antagonists”.

In the case of `O=C(N[C@H]1CC[C@@]2(O)[C@H]3Cc4ccc(O)c5c4[C@@]2(CCN3CC2CC2)[C@H]1O5)c1cccc2cc[nH]c12` [NAN, 17-cyclopropylmethyl-3,14β-dihydroxy-4,5α-epoxy-6α-(indole-7-carboxamido)morphinan], the “Effect on the DAMGO Emax value” on μ opioid receptor (MOR) (5 nM coincubation, mMOR-CHO cells and thalamus) is reported as “did not have any effect on the DAMGO Emax value”. Also, the “MOR stimulation compared to other ligands” value at μ opioid receptor (MOR) (mMOR-CHO cells) is “low MOR stimulation that was significantly less than DAMGO and similar to NAQ and nalbuphine”; at MOR in mouse thalamus, “low MOR stimulation that was significantly less than DAMGO and similar to NAQ and nalbuphine”. In addition, the Emax is 25.5 ± 1.58% at μ opioid receptor (MOR) (read-out: Emax (% DAMGO)); roughly 27% at δ opioid receptor (DOR) (read-out: DOR Emax (% max of SNC80), mDOR-CHO, relative to 5 μM SNC80); roughly 74% at κ opioid receptor (KOR) (read-out: KOR Emax (% max of U50,488H), mKOR-CHO, relative to 5 μM U50,488H). Also, the EC50 on δ opioid receptor (DOR) (DOR EC50 (nM), mDOR-CHO) is 22.8 ± 3.95 nM; at κ opioid receptor (KOR) (KOR EC50 (nM), mKOR-CHO), 17.8 ± 3.24 nM. In addition, the “Inhibition of [3H]-nociceptin binding to the NOP receptor” value on human NOP receptor is “did not inhibit binding; also recorded: did not show NOP binding”. For the same compound, at hMOR, the “Agonism in Ca2+ flux assay” value was “no apparent agonism”. Also, on MOR [1] (1 μM), the “Bmax (pmol/mg)” value came out at 3.92 ± 0.20 pmol/mg. Moreover, the “Escape jumps versus 1 mg/kg NTX” value in the data set on morphine-pelleted mice (setting [4]) is “significantly less”; in the data set with morphine-pelleted mice (10 mg/kg s.c., morphine-pelleted mice) it was “not significantly different”; in the data set on morphine-pelleted mice (setting [5]), “not significantly different”. Moreover, the “Wet-dog shakes versus 1 mg/kg NTX” value in the data set on morphine-pelleted mice (setting [4]) and in the data set with morphine-pelleted mice (setting [5]) was “significantly less” in each case. In addition, the “Paw tremors versus 1 mg/kg NTX” value in the data set on morphine-pelleted mice (setting [5]) was “significantly less”. Also, the “Withdrawal signs in placebo-pelleted mice” value with morphine-pelleted mice (50 mg/kg s.c., placebo-pelleted mice, 20 min observation) is “did not induce any significant withdrawal signs”. The inhibition constant (Ki) at DOR is 0.0137 ± 0.00139 µM. In the data set with mice, the “Antinociception in the tail-flick assay” value is given as “did not produce antinociception”. In addition, the “Antagonism of the antinociceptive activity of morphine” value in the data set on mice (mice, warm water tail immersion assay) was “almost completely antagonized”.

Take `O=C1CC[C@@]2(O)[C@H]3Cc4ccc(O)c5c4[C@@]2(CCN3CC2CC2)[C@H]1O5` [NTX, naltrexone]: the “Functional character in the rat thalamus” value in the data set on MOR in rat thalamus was “pure antagonists”.
